Measured values taken from ChEMBL document CHEMBL5143713, “Multitarget, Selective Compound Design Yields Potent Inhibitors of a Kinetoplastid Pteridine Reductase 1” (J Med Chem, 2022).

How the values were obtained:
[1] = biological target: T1, Pteridine reductase, putative (Trypanosoma brucei, UniProt Q581W1); test: Inhibition of recombinant Trypanosoma brucei PTR1 expressed in Escherichia coli BL21 (DE3) cells using H2B as substrate in presence of cytochrome c and NADPH by envision multilabel reader
T1 sequence (Q581W1 whole entry): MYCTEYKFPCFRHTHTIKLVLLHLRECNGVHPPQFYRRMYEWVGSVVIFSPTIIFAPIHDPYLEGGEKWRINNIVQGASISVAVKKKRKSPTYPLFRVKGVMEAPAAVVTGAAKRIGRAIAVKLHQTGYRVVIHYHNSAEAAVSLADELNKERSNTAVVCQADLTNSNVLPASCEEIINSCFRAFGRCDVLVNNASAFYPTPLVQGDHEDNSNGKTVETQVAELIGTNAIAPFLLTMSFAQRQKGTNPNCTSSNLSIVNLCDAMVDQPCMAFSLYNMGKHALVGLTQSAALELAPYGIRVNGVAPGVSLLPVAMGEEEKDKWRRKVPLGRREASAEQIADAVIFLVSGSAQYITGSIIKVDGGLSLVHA

[2] = biological target: Bifunctional dihydrofolate reductase-thymidylate synthase (Trypanosoma brucei brucei, UniProt Q27783); test: Inhibition of recombinant Trypanosoma brucei DHFR-TS expressed in Escherichia coli BL21 (DE3) cells using dihydrofolate as substrate in presence of NADPH by spectrophotometric analysis
[3] = biological target: Bifunctional dihydrofolate reductase-thymidylate synthase (Leishmania major, UniProt P07382); test: Inhibition of recombinant Leishmania major DHFR-TS expressed in Escherichia coli BL21 (DE3) cells using dihydrofolate as substrate in presence of NADPH by spectrophotometric analysis
CYP2D6 = CYP2D6 (Homo sapiens, UniProt P10635); test: Inhibition of CYP2D6 (unknown origin) expressed in baculovirus-infected insect cells at 10 uM using CYP/Luciferin as substrate incubated for 30 mins in presence of NADPH by luminescence based analysis relative to control; type: ADME; conditions: probe CYP/Luciferin
Procedure, shortened: (§1)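 Tested at 10 μM using microsomal preparations of each CYP isoform from baculovirus-infected insect cells on a luminescent P450-Glo platform. The enzyme acts on its substrate to give light, and a fall in luminescence indicates inhibition.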

786-0 = test: Mitochondrial toxicity in human 786-0 cells at 10 uM incubated with compound for 6 hrs followed by incubation with MitoTracker Red chloromethyl-X-rosamine dye for 45 mins by imaging analysis relative to control; type: cell-based; conditions: 786-0, 6 h
Procedure, shortened: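 Tested at 10 μM. 786-O cells kept in RPMI-1640 with 2 mM glutamine, 10% FCS, streptomycin 100 μg/mL and penicillin G 100 U/mL. Mitochondrial toxicity read as MitoTracker Red (chloromethyl-X-rosamine) uptake by high-content imaging.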

A549 = test: Cytotoxicity against human A549 cells at 10 uM measured after 48 hrs by Celltiter-Glo assay relative to control; type: toxicity, cell-based; conditions: a549, 48 h
Procedure, shortened: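 Tested at 10 μM. A549 cells grown in DMEM with 10% FCS, streptomycin 100 μg/mL and penicillin G 100 U/mL. Viability read as cellular ATP by CellTiter-Glo luminescence.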

Pteridine reductase 1 = biological target: T2, Pteridine reductase 1 (Leishmania major, UniProt Q01782); test: Inhibition of recombinant Leishmania major PTR1 expressed in Escherichia coli BL21 (DE3) cells using H2B as substrate in presence of cytochrome c and NADPH by envision multilabel reader
T2 sequence (Q01782 whole entry): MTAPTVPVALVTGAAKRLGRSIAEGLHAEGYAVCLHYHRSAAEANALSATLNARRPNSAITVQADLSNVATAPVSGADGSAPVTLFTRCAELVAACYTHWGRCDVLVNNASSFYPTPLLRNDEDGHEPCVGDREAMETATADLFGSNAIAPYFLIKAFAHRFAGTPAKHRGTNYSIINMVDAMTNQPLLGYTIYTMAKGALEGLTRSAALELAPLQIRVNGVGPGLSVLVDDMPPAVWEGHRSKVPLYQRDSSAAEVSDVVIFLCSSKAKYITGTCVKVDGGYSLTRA

Dihydrofolate reductase = biological target: T3, Dihydrofolate reductase (Homo sapiens, UniProt P00374); test: Inhibition of recombinant human DHFR expressed in Escherichia coli BL21 (DE3) cells using dihydrofolate as substrate in presence of NADPH by spectrophotometric analysis; type: toxicity
T3 sequence (P00374 whole entry): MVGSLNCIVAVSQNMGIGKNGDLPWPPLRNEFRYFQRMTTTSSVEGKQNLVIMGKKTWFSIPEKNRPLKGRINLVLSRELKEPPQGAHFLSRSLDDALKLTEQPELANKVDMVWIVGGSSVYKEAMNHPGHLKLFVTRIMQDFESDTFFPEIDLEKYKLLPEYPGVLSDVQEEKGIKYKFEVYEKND

[4] = test system: human DHFR versus Trypanosoma brucei PTR1; test: Selectivity index, ratio of IC50 for human DHFR to IC50 for Trypanosoma brucei PTR1; type: toxicity; conditions: read-out: Ratio IC50
[5] = test system: human DHFR versus Leishmania major PTR1; test: Selectivity index, ratio of IC50 for human DHFR to IC50 for Leishmania major PTR1; type: toxicity; conditions: read-out: Ratio IC50
[6] = test system: human DHFR versus Trypanosoma brucei DHFR; test: Selectivity index, ratio of IC50 for human DHFR to IC50 for Trypanosoma brucei DHFR; type: toxicity; conditions: read-out: Ratio IC50
[7] = test system: human DHFR versus Leishmania major DHFR; test: Selectivity index, ratio of IC50 for human DHFR to IC50 for Leishmania major DHFR; type: toxicity; conditions: read-out: Ratio IC50
CYP2C9 = CYP2C9 (Homo sapiens, UniProt P11712); test: Inhibition of CYP2C9 (unknown origin) expressed in baculovirus-infected insect cells at 10 uM using CYP/Luciferin as substrate incubated for 30 mins in presence of NADPH by luminescence based analysis relative to control; type: ADME; conditions: probe CYP/Luciferin; procedure, shortened: as §1
CYP3A4 = CYP3A4 (Homo sapiens, UniProt P08684); test: Inhibition of CYP3A4 (unknown origin) expressed in baculovirus-infected insect cells at 10 uM using CYP/Luciferin as substrate incubated for 30 mins in presence of NADPH by luminescence based analysis relative to control; type: ADME; conditions: probe CYP/Luciferin; procedure, shortened: as §1
CYP1A2 = biological target: T4, CYP1A2 (Homo sapiens, UniProt P05177); test: Inhibition of CYP1A2 (unknown origin) expressed in baculovirus-infected insect cells at 10 uM using CYP/Luciferin as substrate incubated for 30 mins in presence of NADPH by luminescence based analysis relative to control; type: ADME; conditions: probe CYP/Luciferin; procedure, shortened: as §1
T4 sequence (P05177 whole entry): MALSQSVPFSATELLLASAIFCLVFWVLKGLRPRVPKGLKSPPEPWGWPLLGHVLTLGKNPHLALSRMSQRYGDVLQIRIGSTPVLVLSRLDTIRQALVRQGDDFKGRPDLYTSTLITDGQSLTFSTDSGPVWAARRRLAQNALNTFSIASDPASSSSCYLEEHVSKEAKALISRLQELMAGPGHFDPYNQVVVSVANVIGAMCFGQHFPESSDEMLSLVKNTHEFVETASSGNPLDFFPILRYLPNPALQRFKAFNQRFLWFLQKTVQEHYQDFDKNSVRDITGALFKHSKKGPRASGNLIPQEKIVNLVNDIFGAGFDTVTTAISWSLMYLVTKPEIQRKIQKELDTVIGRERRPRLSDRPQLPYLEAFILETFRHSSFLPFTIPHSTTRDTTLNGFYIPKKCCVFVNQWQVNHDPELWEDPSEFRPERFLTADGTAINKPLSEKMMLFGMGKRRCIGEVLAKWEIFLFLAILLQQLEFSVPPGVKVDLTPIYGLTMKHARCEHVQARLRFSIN

CYP2C19 = CYP2C19 (Homo sapiens, UniProt P33261); test: Inhibition of CYP2C19 (unknown origin) expressed in baculovirus-infected insect cells at 10 uM using CYP/Luciferin as substrate incubated for 30 mins in presence of NADPH by luminescence based analysis relative to control; type: ADME; conditions: probe CYP/Luciferin; procedure, shortened: as §1
[8] = test system: Trypanosoma brucei brucei; test: Antitrypanosomal activity against bloodstream form of Trypanosoma brucei brucei Lister 427 assessed as parasite growth inhibition at 10 uM incubated for 72 hrs by resazurin dye based analysis relative to control; type: functional
[9] = test system: Trypanosoma brucei brucei; test: Antitrypanosomal activity against bloodstream form of Trypanosoma brucei brucei Lister 427 assessed as parasite growth inhibition incubated for 72 hrs by resazurin dye based analysis; type: functional, organism-based; conditions: Lister 427, 72 h
[10] = (§2) Cytotoxicity against human THP-1 derived macrophages by colorimetric MTT assay; type: toxicity, cell-based, Macrophage; conditions: THP-1 derived macrophages
Procedure, shortened: (§3)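 CC50 from at least three independent MTT colorimetric cytotoxicity runs on THP-1-derived macrophages. Selectivity index is CC50 (or lower CC50 interval estimate) divided by antiparasitic EC50.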

[11] = biological target: Voltage-gated inwardly rectifying potassium channel KCNH2 (Homo sapiens, UniProt Q12809); test: Inhibition of hERG potassium channel at 10 uM by fluorescence polarization assay relative to control; type: toxicity
Procedure, shortened: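 Tested at 10 μM. Fluorescence polarization readout using a hERG-containing membrane fraction and a red fluorescent high-affinity hERG tracer. Displacement of the tracer by the compound is measured.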

Macrophage = test: as §2; type: toxicity, cell-based; conditions: macrophage; procedure, shortened: as §3

Sequence of CYP3A4 (P08684 whole entry): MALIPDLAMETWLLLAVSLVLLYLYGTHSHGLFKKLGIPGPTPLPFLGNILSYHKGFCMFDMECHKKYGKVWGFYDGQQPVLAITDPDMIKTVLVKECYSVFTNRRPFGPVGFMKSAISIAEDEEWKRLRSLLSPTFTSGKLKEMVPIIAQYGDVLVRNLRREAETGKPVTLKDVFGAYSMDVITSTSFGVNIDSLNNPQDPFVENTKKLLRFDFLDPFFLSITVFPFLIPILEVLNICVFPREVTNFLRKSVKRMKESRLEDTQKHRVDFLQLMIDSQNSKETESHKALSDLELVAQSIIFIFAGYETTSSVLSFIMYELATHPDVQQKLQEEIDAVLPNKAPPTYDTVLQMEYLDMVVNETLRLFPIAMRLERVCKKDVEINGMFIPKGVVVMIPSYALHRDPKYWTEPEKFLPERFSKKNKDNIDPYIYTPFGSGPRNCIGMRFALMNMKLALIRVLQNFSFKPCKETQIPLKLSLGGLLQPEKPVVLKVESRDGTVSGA
Sequence of Bifunctional dihydrofolate reductase-thymidylate synthase (Trypanosoma brucei brucei, UniProt Q27783) (Q27783 whole entry): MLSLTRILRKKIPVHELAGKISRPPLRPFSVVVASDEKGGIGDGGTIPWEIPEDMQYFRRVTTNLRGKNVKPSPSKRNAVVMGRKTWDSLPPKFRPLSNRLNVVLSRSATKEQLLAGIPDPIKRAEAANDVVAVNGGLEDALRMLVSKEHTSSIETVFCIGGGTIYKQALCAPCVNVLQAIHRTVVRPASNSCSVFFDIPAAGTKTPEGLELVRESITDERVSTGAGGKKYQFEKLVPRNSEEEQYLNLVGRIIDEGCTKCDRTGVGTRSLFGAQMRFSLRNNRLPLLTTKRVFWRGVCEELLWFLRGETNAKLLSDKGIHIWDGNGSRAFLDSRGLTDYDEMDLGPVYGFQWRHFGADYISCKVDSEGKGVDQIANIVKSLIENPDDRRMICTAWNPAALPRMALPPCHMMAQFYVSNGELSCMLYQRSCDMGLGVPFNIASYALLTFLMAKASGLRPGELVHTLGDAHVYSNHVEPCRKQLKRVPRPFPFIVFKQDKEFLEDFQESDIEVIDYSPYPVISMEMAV
Sequence of Bifunctional dihydrofolate reductase-thymidylate synthase (Leishmania major, UniProt P07382) (P07382 whole entry): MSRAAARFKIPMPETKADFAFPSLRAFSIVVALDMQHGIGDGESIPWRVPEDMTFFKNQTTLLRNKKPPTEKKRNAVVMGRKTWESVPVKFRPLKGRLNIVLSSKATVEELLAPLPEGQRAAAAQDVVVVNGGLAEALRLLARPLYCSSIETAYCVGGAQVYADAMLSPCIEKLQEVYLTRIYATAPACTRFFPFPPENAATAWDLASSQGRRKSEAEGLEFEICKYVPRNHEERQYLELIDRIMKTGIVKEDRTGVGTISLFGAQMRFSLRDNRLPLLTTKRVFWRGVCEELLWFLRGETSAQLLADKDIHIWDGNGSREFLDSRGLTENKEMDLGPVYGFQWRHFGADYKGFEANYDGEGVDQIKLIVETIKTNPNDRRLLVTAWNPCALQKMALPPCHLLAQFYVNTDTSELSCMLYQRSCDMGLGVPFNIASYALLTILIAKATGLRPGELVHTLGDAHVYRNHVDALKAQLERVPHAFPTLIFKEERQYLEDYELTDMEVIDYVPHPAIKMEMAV
Sequence of CYP2C19 (P33261 whole entry): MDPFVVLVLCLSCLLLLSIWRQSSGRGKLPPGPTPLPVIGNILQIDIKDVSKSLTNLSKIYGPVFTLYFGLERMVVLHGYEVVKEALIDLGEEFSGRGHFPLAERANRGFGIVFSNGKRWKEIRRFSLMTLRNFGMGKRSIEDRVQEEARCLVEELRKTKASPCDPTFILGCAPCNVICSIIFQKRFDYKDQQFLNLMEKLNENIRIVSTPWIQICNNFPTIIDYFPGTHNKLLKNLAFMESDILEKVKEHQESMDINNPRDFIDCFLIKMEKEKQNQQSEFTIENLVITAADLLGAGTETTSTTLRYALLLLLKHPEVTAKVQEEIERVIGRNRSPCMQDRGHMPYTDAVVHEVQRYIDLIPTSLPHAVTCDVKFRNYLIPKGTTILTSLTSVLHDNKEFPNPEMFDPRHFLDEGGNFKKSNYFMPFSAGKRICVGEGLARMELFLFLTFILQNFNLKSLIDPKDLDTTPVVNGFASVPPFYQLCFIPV
Sequence of CYP2D6 (P10635 whole entry, canonical isoform): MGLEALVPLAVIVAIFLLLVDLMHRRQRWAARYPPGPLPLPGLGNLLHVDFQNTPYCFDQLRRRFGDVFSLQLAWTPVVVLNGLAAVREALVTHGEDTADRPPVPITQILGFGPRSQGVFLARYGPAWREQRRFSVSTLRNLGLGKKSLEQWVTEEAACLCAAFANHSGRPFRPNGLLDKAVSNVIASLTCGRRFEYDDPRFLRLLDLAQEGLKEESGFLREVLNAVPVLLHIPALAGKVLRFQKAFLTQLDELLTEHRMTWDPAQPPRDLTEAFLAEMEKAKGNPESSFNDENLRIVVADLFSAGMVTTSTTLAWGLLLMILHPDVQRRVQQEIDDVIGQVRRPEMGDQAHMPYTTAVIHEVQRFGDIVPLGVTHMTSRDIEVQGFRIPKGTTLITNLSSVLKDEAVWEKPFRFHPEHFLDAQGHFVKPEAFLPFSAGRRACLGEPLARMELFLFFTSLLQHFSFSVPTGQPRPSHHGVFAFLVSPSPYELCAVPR
Sequence of CYP2C9 (P11712 whole entry): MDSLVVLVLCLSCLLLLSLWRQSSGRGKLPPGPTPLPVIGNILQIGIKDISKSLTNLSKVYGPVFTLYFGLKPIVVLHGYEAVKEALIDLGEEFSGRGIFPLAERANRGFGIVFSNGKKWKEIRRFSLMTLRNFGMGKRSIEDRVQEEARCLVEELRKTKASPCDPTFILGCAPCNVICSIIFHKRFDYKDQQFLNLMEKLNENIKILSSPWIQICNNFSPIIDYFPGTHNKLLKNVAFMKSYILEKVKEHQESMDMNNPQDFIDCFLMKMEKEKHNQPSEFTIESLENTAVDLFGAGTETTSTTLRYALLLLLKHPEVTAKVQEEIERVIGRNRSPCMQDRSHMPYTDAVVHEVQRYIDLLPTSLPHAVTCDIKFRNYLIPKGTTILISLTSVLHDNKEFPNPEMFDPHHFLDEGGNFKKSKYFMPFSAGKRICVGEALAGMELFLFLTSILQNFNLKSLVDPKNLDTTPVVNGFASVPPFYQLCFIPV
Sequence of Voltage-gated inwardly rectifying potassium channel KCNH2 (Q12809 whole entry): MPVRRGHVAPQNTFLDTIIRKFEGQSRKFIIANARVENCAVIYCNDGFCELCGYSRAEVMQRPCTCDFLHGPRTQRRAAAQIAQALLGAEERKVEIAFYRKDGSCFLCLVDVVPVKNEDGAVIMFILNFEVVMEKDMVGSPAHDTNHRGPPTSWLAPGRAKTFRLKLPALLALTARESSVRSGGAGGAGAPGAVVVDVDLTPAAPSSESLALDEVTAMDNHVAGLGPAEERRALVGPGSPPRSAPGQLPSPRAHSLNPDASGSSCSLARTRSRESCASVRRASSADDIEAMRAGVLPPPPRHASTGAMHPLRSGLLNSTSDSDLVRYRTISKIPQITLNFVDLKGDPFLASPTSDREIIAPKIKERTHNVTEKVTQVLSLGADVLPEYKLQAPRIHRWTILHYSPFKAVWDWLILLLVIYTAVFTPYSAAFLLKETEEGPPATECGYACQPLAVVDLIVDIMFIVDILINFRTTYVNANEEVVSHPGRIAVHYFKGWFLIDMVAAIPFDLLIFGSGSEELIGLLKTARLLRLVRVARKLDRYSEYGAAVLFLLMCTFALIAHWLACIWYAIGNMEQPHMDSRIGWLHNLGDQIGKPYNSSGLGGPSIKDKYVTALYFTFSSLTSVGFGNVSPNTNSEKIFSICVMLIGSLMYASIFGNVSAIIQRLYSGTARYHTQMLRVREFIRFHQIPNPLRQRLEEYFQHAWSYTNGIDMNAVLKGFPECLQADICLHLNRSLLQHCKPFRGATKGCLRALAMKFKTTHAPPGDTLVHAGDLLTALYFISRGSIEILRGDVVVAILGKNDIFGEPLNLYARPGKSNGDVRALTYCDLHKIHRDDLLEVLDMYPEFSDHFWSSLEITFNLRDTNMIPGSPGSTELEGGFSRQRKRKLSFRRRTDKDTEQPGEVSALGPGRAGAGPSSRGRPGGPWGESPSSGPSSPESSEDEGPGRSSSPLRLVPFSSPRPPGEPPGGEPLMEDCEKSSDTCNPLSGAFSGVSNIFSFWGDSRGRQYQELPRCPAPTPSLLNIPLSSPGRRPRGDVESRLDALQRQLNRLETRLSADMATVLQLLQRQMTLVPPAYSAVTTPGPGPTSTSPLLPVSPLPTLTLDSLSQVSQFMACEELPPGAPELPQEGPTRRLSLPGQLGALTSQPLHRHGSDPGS

Structure (SMILES) | IC50 [1] [nM] | IC50 [2] [nM] | IC50 [3] [nM] | Activity (786-0) [%] | Activity (A549) [%] | IC50 (Pteridine reductase 1) [nM] | IC50 (Dihydrofolate reductase) [nM] | selectivity ratio [4] | selectivity ratio [5] | selectivity ratio [6] | selectivity ratio [7] | inhibition at 0.5 h, 10 µM (CYP3A4) [%] | inhibition at 10 µM [8] [%] | further results
COC(=O)C1CCN(C(=O)c2ccc(N(CCO)Cc3cnc4nc(N)nc(N)c4n3)cc2)CC1 | 200 | 1260 | 1210 | 0 | 100 |  |  |  |  |  |  |  |  | inhibition at 0.5 h, 10 µM (CYP2D6): 0%
COC(=O)C1CCN(C(=O)c2ccc(N(CCCO)Cc3cnc4nc(N)nc(N)c4n3)cc2)CC1 | 30 | 430 | 760 | 0 | 100 | 220 | 15000 | 500 | 68 | 35 | 20 |  |  | inhibition at 0.5 h, 10 µM (CYP2C9): 17%
Nc1nc(N)c2nc(CNc3ccc(C(=O)c4ccccc4)cc3)cnc2n1 | 1 | 990 | 3260 | 10 |  | 30 | 6020 | 6020 | 201 | 6 | 2 | 17 |  | 
COC(=O)C1CCN(C(=O)Cc2ccc(NCc3cnc4nc(N)nc(N)c4n3)cc2)CC1 | 140 | 620 | 850 | 0 | 100 | 1140 | 35000 | 250 | 31 | 56 | 41 |  |  | inhibition at 0.5 h, 10 µM (CYP1A2): 12%; inhibition at 0.5 h, 10 µM (CYP2C19): 12%
COc1ccc(Oc2ccc(CN(C)Cc3cnc4nc(N)nc(N)c4n3)cc2)cc1 | 150 |  |  | 1 | 15 | 450 |  |  |  |  |  |  | 100 | EC50 [9]: 1300 nM; CC50 [10]: 12500 nM; inhibition at 0.5 h, 10 µM (CYP1A2): 9%
COC(=O)C1CCN(C(=O)c2ccc(N(Cc3ccccc3)Cc3cnc4nc(N)nc(N)c4n3)cc2)CC1 | < 0.1 | 1200 | 910 | 0 | 100 | 20 | 73000 | > 730000 | 3650 | 61 | 80 |  |  | inhibition (INH) [11]: 45%
NC(=O)C1CCCN1C(=O)Cc1ccc(N(CCCO)Cc2cnc3nc(N)nc(N)c3n2)cc1 (stereo unspecified) | 4 | 590 | 890 |  |  | 170 |  |  |  |  |  | 0 | 23 | 
CCN(Cc1cnc2nc(N)nc(N)c2n1)c1ccc(C(=O)c2ccccc2)cc1 | < 0.1 | 340 | 230 | 0 | 0 | 50 |  |  |  |  |  |  | 78 | EC50 [9]: 660 nM; CC50 [10]: 25000 nM
COc1ccc(Oc2ccc(CNCc3cnc4nc(N)nc(N)c4n3)cc2)cc1 | 520 |  |  | 0 |  | 260 |  | 192 | 385 | 1 | 1 | 33 |  | 
N=C(N)c1ccc(OCCCCCOc2ccc(C(=N)N)cc2)cc1 [PENTAMIDINE] |  |  |  |  |  |  |  |  |  |  |  |  |  | CC50 (Macrophage): 10000 nM
